From ChEMBL document CHEMBL1121641, “Synthesis and anticonvulsant activity of N-(benzoylalkyl)imidazoles and N-(omega-phenyl-omega-hydroxyalkyl)imidazoles” (J Med Chem, 1981)

Key:
Mus musculus [1] = assay: Anticonvulsant activity by the maximal electroshock test in mice by intraperitoneal administration; type: functional; settings: ip
Summary of the method: (§1)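 Mice, groups of 10; compounds given ip or po as aqueous solutions or suspensions in 10% aqueous acacia gum. Maximal seizures elicited 30-60 min after dosing by 60-Hz alternating current, 25 mA for 0.2 s via corneal electrodes. Absence of tonic-extensor seizure scored as protection. ED50 by Litchfield-Wilcoxon with 95% confidence limits, or estimated graphically.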

Mus musculus [2] = assay: Anticonvulsant activity was evaluated by the maximal electroshock test in mice, administered orally; type: functional; settings: po; summary of the method: as §1
[3] = Lethal dose in mice determined after intraperitoneal administration.; type: toxicity, organism-based; settings: mouse, in vivo, ip
Summary of the method: (§2)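 Mice dosed ip or po with aqueous solution or suspension in 10% aqueous acacia gum, 10 animals per dose. Mortality recorded over 7 days, with behavioural symptoms observed by the Irwin scheme. LD50 derived from dose–mortality data.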

[4] = Ionization constant was determined by potentiometric titration at 22 degree C; type: physicochemical
Summary of the method: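 Methanolic-aqueous 10⁻³ M solutions of the hydrochloride salts titrated with 0.02 M KOH. Glass-calomel electrode system read on an expanded pH scale. pKa' obtained by the Albert-Serjeant procedure.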

[5] = Partition coefficient (logP); type: physicochemical; settings: octanol/water
Summary of the method: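 Octanol partitioning at room temperature (20 ± 5 °C) with gentle shaking for 6 h, then centrifugation for 15 min at 2000 rpm. Octanol phase quantified by gas chromatography. Amount in the second phase taken as total sample minus the octanol amount.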

[6] = Lethal dose determined in mice after oral administration; type: toxicity, organism-based; settings: mouse, in vivo; summary of the method: as §2

SMILES	ED50 (Mus musculus [1])	ED50 (Mus musculus [2])	LD50 [3]	pKa [4]	logP [5]	LD50 [6]
CC(C(=O)c1ccc(CCc2ccccc2)cc1)n1ccnc1 (centres undefined)	> 23 mg/kg	> 23 mg/kg	115 mg/kg			
Cl.OC(CCn1ccnc1)c1ccc(-c2ccccc2)cc1 (centres undefined)	44 mg/kg	53.5 mg/kg	360 mg/kg			
CC(C)(C(=O)c1ccc(CCc2ccccc2)cc1)n1ccnc1	29.5 mg/kg	> 36 mg/kg	180 mg/kg			
Cl.OC(Cn1ccnc1)c1ccccc1 (centres undefined)	> 42 mg/kg		210 mg/kg	6.68	0.99	
CC(C)(C(O)c1ccc(CCc2ccccc2)cc1)n1ccnc1.Cl (centres undefined)	22.4 mg/kg	> 48 mg/kg	240 mg/kg			
O=C(CCn1ccnc1)c1ccc(CCc2ccccc2)cc1	28.6 mg/kg	112 mg/kg	> 3000 mg/kg			2100 mg/kg
Cl.OC(CCn1ccnc1)c1ccc(CCc2ccccc2)cc1 (centres undefined)	21 mg/kg	24.7 mg/kg	420 mg/kg			560 mg/kg
O=C(Cn1ccnc1)c1ccc(Cl)cc1	> 48 mg/kg	> 48 mg/kg	240 mg/kg			
CC(C)(C(=O)c1ccc(-c2ccccc2)cc1)n1ccnc1	38 mg/kg	42.9 mg/kg	> 3000 mg/kg			1870 mg/kg
O=C(Cn1ccnc1)c1ccccc1-c1ccccc1	13.5 mg/kg	17.1 mg/kg	115 mg/kg			360 mg/kg
CCC1(c2ccccc2)C(=O)NC(=O)NC1=O.Cl [PHENOBARBITAL HYDROCHLORIDE]	22.5 mg/kg	17.6 mg/kg	235 mg/kg			237 mg/kg
O=C(Cn1ccnc1)c1ccc([N+](=O)[O-])cc1	> 72 mg/kg	> 72 mg/kg	360 mg/kg			
Cl.OC(Cn1ccnc1)c1ccc(Oc2ccccc2)cc1 (centres undefined)	31.1 mg/kg	> 48 mg/kg	360 mg/kg			
CC(C(O)c1ccc(-c2ccccc2)cc1)n1ccnc1.Cl (centres undefined)	19.6 mg/kg	24.7 mg/kg	655 mg/kg			570 mg/kg
CC(=O)Nc1ccc(C(=O)Cn2ccnc2)cc1	> 200 mg/kg	> 200 mg/kg	1000 mg/kg			
CC(C)(C(O)c1ccc(-c2ccccc2)cc1)n1ccnc1.Cl (centres undefined)	23.8 mg/kg	25.1 mg/kg	420 mg/kg			2400 mg/kg
COc1ccc(C(O)Cn2ccnc2)cc1.Cl (centres undefined)	> 72 mg/kg		360 mg/kg			
O=C(Cn1ccnc1)c1ccccc1	> 72 mg/kg		360 mg/kg	6.32	1.03	
Nc1ccc(C(=O)Cn2ccnc2)cc1	> 72 mg/kg	> 72 mg/kg	360 mg/kg			
Cl.OC(Cn1ccnc1)c1ccc(-c2ccccc2)cc1 (centres undefined)	45 mg/kg	31 mg/kg	1150 mg/kg			> 30000 mg/kg
CC(C(=O)c1ccc(-c2ccccc2)cc1)n1ccnc1 (centres undefined)	13.4 mg/kg	> 18 mg/kg	87.5 mg/kg			
Cl.OC(Cn1ccnc1)c1cccc(-c2ccccc2)c1 (centres undefined)	15.8 mg/kg	25 mg/kg	180 mg/kg			
Cl.OC(Cn1ccnc1)c1ccc(CCc2ccccc2)cc1 (centres undefined)	5.3 mg/kg	10.2 mg/kg	270 mg/kg			434 mg/kg
CCC(C)c1ccc(C(=O)Cn2ccnc2)cc1 (centres undefined)	> 23 mg/kg	> 23 mg/kg	115 mg/kg			
O=C(Cn1ccnc1)c1ccccc1Cl			360 mg/kg			
O=C(Cn1ccnc1)c1ccc(O)cc1	> 150 mg/kg	> 150 mg/kg	750 mg/kg			

SMILES	ED50 (Mus musculus [1])	ED50 (Mus musculus [2])	LD50 [3]	pKa [4]	logP [5]	LD50 [6]
Cl.O=[N+]([O-])c1ccc(C(O)Cn2ccnc2)cc1 (centres undefined)	98 mg/kg	98 mg/kg	490 mg/kg			
O=C(Cn1ccnc1)c1ccc(Oc2ccccc2)cc1	> 20 mg/kg	> 20 mg/kg	100 mg/kg			
Cl.OC(Cn1ccnc1)c1ccccc1-c1ccccc1 (centres undefined)	18.8 mg/kg	24.5 mg/kg	155 mg/kg			300 mg/kg
O=C(Cn1ccnc1)c1cccc(-c2ccccc2)c1	11.2 mg/kg	21 mg/kg	210 mg/kg			750 mg/kg
CC(C)(C)c1ccc(C(O)Cn2ccnc2)cc1.Cl (centres undefined)	42 mg/kg	> 42 mg/kg	210 mg/kg			
Cl.O=C1NC(=O)C(c2ccccc2)(c2ccccc2)N1 [PHENYTOIN CHLORIDE]	8.5 mg/kg	9.7 mg/kg				
CCC(C)c1ccc(C(O)Cn2ccnc2)cc1.Cl (centres undefined)	28.5 mg/kg	31.2 mg/kg	210 mg/kg			
Cl.Nc1ccc(C(O)Cn2ccnc2)cc1 (centres undefined)	> 175 mg/kg	> 175 mg/kg	875 mg/kg			
Cl.OC(Cn1ccnc1)c1ccc(C2CCCCC2)cc1 (centres undefined)	53 mg/kg	59.6 mg/kg	490 mg/kg			2700 mg/kg
O=C(CCn1ccnc1)c1ccc(-c2ccccc2)cc1	35.1 mg/kg	40.5 mg/kg				1150 mg/kg
CC(Cn1ccnc1)C(=O)c1ccc(-c2ccccc2)cc1 (centres undefined)	19.5 mg/kg	> 26 mg/kg	130 mg/kg			
O=C(Cn1ccnc1)c1ccc(CCc2ccccc2)cc1	12.7 mg/kg	36.9 mg/kg				
O=C(Cn1ccnc1)c1ccc(O)c(O)c1	> 200 mg/kg	> 200 mg/kg	1000 mg/kg			
O=C(Cn1ccnc1)c1ccc(-c2ccccc2)cc1	61.3 mg/kg	78.3 mg/kg	1550 mg/kg			2400 mg/kg
OC(Cn1ccnc1)c1ccc(Cl)cc1 (centres undefined)	31 mg/kg	> 54 mg/kg	270 mg/kg			
O=C(Cn1ccnc1)c1ccc(C2CCCCC2)cc1	62.2 mg/kg	89.9 mg/kg	> 3000 mg/kg			2100 mg/kg
CC(C(O)c1ccc(CCc2ccccc2)cc1)n1ccnc1.Cl (centres undefined)	15 mg/kg	36 mg/kg	180 mg/kg			
CC(Cn1ccnc1)C(O)c1ccc(-c2ccccc2)cc1.Cl (centres undefined)	25.7 mg/kg	32.3 mg/kg	210 mg/kg			
CC(C)(C)c1ccc(C(=O)Cn2ccnc2)cc1	> 20 mg/kg	> 20 mg/kg	100 mg/kg			
Cl.Oc1ccc(C(O)Cn2ccnc2)cc1 (centres undefined)	> 200 mg/kg	> 200 mg/kg	1000 mg/kg			
Cl.Oc1ccc(C(O)Cn2ccnc2)cc1O (centres undefined)	> 230 mg/kg	> 230 mg/kg	1150 mg/kg			
COc1ccc(C(=O)Cn2ccnc2)cc1	> 54 mg/kg		270 mg/kg			
CS(=O)(=O)Nc1ccc(C(=O)Cn2ccnc2)cc1	> 300 mg/kg	> 300 mg/kg	> 3000 mg/kg			> 3000 mg/kg
O=C(Cn1ccnc1)c1ccc(Cl)cc1Cl	> 84 mg/kg	> 84 mg/kg	420 mg/kg			
OC(Cn1ccnc1)c1ccc(Cl)cc1Cl (centres undefined)	39.7 mg/kg	39.7 mg/kg	300 mg/kg			
